Source: ChEMBL document CHEMBL2375292, “Biaryl tetrazolyl ureas as inhibitors of endocannabinoid metabolism: modulation at the N-portion and distal phenyl ring” (Eur J Med Chem, 2013)

Assays:
[1] = target: T1, Diacylglycerol lipase-alpha (Homo sapiens) (UniProt Q9Y4D2); assay: Activation of human recombinant DAGLalpha expressed in African green monkey COS7 cells assessed as increase in N-oleoylethanolamine level per mg of extracted lipid at 3 uM preincubated for 10 mins measured after 20 mins by LC-MS analysis (reference value: 1.08 +/- 0.17 pmol); type: cell-based; conditions: COS-7
T1 sequence (whole entry): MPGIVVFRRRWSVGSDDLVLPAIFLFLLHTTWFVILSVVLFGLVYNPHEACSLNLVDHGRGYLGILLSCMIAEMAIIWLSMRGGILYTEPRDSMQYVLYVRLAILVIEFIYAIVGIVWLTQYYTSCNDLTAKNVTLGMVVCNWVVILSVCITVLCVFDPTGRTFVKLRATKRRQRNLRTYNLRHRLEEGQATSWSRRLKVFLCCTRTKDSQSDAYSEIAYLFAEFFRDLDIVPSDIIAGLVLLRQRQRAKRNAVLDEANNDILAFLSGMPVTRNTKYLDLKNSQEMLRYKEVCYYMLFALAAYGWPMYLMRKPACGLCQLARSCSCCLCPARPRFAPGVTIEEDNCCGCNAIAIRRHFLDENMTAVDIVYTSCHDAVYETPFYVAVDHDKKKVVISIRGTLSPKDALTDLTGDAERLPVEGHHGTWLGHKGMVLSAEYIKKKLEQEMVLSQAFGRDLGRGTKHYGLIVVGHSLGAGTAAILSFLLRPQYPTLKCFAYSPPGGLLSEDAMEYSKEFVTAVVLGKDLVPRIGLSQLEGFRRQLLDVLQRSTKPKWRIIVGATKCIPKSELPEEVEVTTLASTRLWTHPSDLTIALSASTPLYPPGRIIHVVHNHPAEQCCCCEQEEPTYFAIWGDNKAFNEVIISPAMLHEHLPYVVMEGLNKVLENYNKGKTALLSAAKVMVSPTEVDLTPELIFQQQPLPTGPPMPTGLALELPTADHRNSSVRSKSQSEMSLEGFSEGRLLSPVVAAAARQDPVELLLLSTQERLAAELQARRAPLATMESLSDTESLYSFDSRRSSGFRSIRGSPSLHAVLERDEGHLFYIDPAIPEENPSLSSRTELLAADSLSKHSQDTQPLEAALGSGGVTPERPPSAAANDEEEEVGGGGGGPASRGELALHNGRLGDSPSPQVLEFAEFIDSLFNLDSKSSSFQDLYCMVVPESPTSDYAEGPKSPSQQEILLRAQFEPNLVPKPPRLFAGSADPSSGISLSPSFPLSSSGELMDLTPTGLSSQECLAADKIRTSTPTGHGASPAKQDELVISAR
Summary of the method: (§1)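 About 10⁶ COS-7 cells overexpressing human recombinant DAGL-α per data point. Cells were preincubated 10 min with compound, then incubated 20 min at 37 °C with vehicle or ionomycin 3 µM. They were then homogenized in CHCl₃/CH₃OH/Tris-HCl 50 mM pH 7.4 (2/1/1) containing 5 pmol each of d⁸-AEA, d⁵-2-AG and d⁴-OEA as internal standards. Results in pmol/mg lipid extracted, means ± SD, n = 4.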

[2] = target: T1, Diacylglycerol lipase-alpha (Homo sapiens); assay: Activation of human recombinant DAGLalpha expressed in African green monkey COS7 cells assessed as increase in anandamide level per mg of extracted lipid at 3 uM preincubated for 10 mins measured after 20 mins by LC-MS analysis (reference value: 0.16 +/- 004 pmol); type: cell-based; conditions: COS-7; summary of the method: as §1
[3] = target: T1, Diacylglycerol lipase-alpha (Homo sapiens); assay: (§2) Activation of human recombinant DAGLalpha expressed in African green monkey COS7 cells assessed as increase in 2-arachidonoylglycerol level per mg of extracted lipid at 3 uM preincubated for 10 mins measured after 20 mins by LC-MS analysis (reference value: 2.82 +/- 0.75 pmol); type: cell-based; conditions: COS-7; summary of the method: as §1
[4] = target: T1, Diacylglycerol lipase-alpha (Homo sapiens); assay: as §2, with “1” for “3”, “analysis in presence of ionomycin” for “analysis”; type: cell-based; conditions: COS-7
Summary of the method: (§3)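 About 10⁶ COS-7 cells overexpressing human recombinant DAGL-α per point, preincubated 10 min with test compound or not, then 20 min at 37 °C with vehicle or ionomycin 3 µM. Cells homogenized in CHCl₃/CH₃OH/Tris-HCl 50 mM pH 7.4 (2/1/1) with 5 pmol d⁸-AEA, d⁵-2-AG and d⁴-OEA as internal standards. Levels in pmol/mg lipid extracted, mean ± SD, n = 4.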

[5] = target: T2, Monoglyceride lipase (Homo sapiens, UniProt Q99685); assay: Inhibition of MAGL (unknown origin) expressed in African green monkey COS7 cell cytosolic fraction assessed as [3H]2-AG hydrolysis to [3H]arachidonic acid after 20 mins by beta counting analysis; design: species or system COS-7
T2 sequence (Q99685 whole entry): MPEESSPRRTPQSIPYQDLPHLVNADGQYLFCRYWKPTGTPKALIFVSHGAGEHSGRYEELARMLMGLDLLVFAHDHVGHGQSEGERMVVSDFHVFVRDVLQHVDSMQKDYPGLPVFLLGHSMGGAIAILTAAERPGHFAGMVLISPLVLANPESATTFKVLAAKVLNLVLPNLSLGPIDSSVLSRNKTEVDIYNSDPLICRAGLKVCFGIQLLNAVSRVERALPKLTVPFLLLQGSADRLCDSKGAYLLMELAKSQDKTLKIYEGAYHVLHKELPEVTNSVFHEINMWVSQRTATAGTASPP

[6] = target: Transient receptor potential cation channel subfamily A member 1 (Rattus norvegicus) (UniProt Q6RI86); assay: Agonist activity at rat TRPA1 receptor expressed in HEK293 cells assessed as increase in intracellular Ca2+ concentration by spectrofluorimetric analysis relative to allyl isothiocyanate; type: cell-based
Transient receptor potential cation channel subfamily A member 1 (Rattus norvegicus), sequence (Q6RI86 whole entry): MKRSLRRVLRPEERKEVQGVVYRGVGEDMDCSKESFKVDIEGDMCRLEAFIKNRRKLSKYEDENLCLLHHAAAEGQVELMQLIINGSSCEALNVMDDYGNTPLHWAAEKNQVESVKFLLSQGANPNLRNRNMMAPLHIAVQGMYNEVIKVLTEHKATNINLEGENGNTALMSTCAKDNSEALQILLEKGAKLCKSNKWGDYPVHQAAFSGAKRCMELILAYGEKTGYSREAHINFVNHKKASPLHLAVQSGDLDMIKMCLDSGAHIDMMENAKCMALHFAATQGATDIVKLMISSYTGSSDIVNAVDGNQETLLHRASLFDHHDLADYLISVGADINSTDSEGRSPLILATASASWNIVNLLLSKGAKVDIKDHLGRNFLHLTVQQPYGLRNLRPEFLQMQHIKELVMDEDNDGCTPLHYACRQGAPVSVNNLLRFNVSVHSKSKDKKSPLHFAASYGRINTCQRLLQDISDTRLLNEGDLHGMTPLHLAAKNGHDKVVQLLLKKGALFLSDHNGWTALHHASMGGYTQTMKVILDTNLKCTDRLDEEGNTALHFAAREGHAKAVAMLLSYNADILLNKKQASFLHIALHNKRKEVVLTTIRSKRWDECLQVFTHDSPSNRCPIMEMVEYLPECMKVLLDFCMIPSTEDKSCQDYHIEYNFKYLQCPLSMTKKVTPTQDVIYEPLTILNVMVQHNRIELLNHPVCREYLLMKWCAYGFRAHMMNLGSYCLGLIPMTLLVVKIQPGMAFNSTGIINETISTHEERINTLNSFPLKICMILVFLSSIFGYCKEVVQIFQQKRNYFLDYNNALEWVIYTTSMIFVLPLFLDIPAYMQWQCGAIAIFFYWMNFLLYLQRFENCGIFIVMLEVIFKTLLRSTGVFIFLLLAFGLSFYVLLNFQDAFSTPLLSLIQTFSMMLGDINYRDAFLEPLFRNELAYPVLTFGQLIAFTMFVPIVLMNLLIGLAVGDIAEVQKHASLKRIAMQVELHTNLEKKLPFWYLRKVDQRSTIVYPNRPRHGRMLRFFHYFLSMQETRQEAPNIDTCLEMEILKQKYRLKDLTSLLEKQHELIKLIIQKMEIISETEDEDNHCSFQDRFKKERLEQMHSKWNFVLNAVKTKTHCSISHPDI
Summary of the method: (§4)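 HEK293 cells stably transfected with human TRPV1 or rat TRPA1 cDNA (pcDNA3, G-418 selection) were loaded 1 h at room temperature with Fluo-4-AM, washed and suspended in Tyrode's buffer pH 7.4. [Ca²⁺]i was read by stirred-cuvette spectrofluorimetry before and after adding test compound at various concentrations. Signal from untransfected cells was subtracted. Efficacy was taken as percent of ionomycin (4 µM) for TRPV1 and percent of allyl isothiocyanate (100 µM) for TRPA1; EC50 was also derived.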

[7] = target: T1, Diacylglycerol lipase-alpha (Homo sapiens); assay: Activation of human recombinant DAGLalpha expressed in African green monkey COS7 cells assessed as increase in anandamide level per mg of extracted lipid at 1 uM preincubated for 10 mins measured after 20 mins by LC-MS analysis in presence of ionomycin (reference value: 0.16 +/- 004 pmol); type: cell-based; conditions: COS-7; summary of the method: as §3
[8] = target: T3, Transient receptor potential cation channel subfamily V member 1 (Homo sapiens, UniProt Q8NER1); assay: Agonist activity at human TRPV1 receptor expressed in HEK293 cells assessed as increase in intracellular Ca2+ concentration by spectrofluorimetric analysis relative to ionomycin; type: cell-based; summary of the method: as §4
T3 sequence (Q8NER1 whole entry): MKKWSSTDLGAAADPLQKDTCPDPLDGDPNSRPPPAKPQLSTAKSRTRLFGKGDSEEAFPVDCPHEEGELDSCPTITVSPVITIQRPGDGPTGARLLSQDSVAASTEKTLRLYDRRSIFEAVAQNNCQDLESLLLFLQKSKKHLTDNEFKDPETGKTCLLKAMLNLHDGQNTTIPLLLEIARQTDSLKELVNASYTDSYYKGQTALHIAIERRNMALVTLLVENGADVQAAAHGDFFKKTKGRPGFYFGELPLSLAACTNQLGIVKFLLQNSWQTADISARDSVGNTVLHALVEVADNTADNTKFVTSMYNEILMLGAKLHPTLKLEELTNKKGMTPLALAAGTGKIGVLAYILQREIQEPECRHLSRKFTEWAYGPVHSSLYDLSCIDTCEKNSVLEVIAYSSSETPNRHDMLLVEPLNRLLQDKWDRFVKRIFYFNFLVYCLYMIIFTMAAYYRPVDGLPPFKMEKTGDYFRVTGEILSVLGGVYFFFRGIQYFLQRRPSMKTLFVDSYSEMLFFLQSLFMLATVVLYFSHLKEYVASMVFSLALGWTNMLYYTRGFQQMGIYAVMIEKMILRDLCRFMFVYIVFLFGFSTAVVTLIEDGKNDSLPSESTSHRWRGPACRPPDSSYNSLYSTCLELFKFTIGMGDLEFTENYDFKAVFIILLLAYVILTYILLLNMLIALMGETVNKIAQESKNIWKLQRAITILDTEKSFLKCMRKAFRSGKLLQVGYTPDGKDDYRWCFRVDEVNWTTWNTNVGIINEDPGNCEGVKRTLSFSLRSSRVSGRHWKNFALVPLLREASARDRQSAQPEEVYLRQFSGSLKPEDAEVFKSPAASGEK

[9] = target: T3, Transient receptor potential cation channel subfamily V member 1; assay: Antagonist activity at human TRPV1 receptor expressed in HEK293 cells assessed as inhibition of capsaicin-induced intracellular Ca2+ elevation incubated for 5 mins prior to capsaicin-stimulation by spectrofluorimetric analysis; type: cell-based
Summary of the method: (§5)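 Fluo-4-loaded HEK293 cells stably expressing human TRPV1 or rat TRPA1, in Tyrode's buffer pH 7.4, received test compound in the cuvette 5 min before agonist: capsaicin 0.1 µM for TRPV1, AITC 100 µM for TRPA1. The [Ca²⁺]i rise with agonist alone was set to 100%. IC50 came from a variable-slope sigmoidal fit. Untransfected-cell signal was subtracted.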

[10] = target: T1, Diacylglycerol lipase-alpha (Homo sapiens); assay: Activation of human recombinant DAGLalpha expressed in African green monkey COS7 cells assessed as increase in N-oleoylethanolamine level per mg of extracted lipid at 1 uM preincubated for 10 mins measured after 20 mins by LC-MS analysis in presence of ionomycin (reference value: 1.08 +/- 0.17 pmol); type: cell-based; conditions: COS-7; summary of the method: as §3
[11] = target: T4, Transient receptor potential cation channel subfamily A member 1 (Rattus norvegicus, UniProt Q6RI86); assay: Antagonist activity at rat TRPA1 receptor expressed in HEK293 cells assessed as inhibition of allyl isothiocyanate-induced intracellular Ca2+ elevation incubated for 5 mins prior to allyl isothiocyanate-stimulation by spectrofluorimetric analysis; type: cell-based; summary of the method: as §5
T4 sequence (Q6RI86 whole entry): as the sequence (Q6RI86 whole entry) above

[12] = target: T5, Fatty-acid amide hydrolase 1 (Rattus norvegicus, UniProt P97612); assay: Inhibition of FAAH in rat brain membranes assessed as [14C]AEA hydrolysis to [14C]Ethanolamine after 30 mins by scintillation counting analysis; type: cell membranes
T5 sequence (P97612 whole entry): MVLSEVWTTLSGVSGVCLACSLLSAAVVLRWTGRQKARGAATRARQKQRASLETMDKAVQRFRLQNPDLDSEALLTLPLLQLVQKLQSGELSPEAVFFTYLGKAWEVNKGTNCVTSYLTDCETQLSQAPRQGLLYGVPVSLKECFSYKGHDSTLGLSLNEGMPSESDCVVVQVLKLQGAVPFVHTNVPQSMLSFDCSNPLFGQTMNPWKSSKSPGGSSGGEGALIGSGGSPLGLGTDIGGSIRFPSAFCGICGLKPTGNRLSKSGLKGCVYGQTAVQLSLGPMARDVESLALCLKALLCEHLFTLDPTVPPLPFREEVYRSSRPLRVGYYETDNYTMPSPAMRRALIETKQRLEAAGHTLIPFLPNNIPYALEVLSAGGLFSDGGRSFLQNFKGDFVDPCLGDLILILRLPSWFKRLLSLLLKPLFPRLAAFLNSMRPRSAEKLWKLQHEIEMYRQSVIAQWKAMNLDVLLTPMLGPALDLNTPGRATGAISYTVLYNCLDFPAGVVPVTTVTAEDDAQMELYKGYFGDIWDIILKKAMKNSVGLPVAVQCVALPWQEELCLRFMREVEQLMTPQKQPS
Summary of the method: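 Rat brain membranes were incubated with [¹⁴C]AEA in 50 mM Tris-HCl pH 9 for 30 min at 37 °C. Released [¹⁴C]ethanolamine in the aqueous phase was counted by scintillation after CHCl₃/CH₃OH 2/1 extraction. IC50 was the concentration giving 50% inhibition.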

[13] = Selectivity ratio of IC50 for FAAH in rat brain membranes to IC50 for MAGL (unknown origin); type: cell membranes
[14] = target: T4, Transient receptor potential cation channel subfamily A member 1; assay: Agonist activity at rat TRPA1 receptor expressed in HEK293 cells assessed as increase in intracellular Ca2+ concentration by spectrofluorimetric analysis; type: cell-based; summary of the method: as §4
[15] = target: T3, Transient receptor potential cation channel subfamily V member 1; assay: Agonist activity at human TRPV1 receptor expressed in HEK293 cells assessed as increase in intracellular Ca2+ concentration by spectrofluorimetric analysis; type: cell-based; summary of the method: as §4
[16] = target: TRPA1 (Rattus norvegicus); assay: Agonist activity at GDH-tagged rat TRPA1 receptor expressed in HEK293F cells assessed as increase in intracellular Ca2+ concentration by Fluo-4 spectrofluorimetric assay

Structure (SMILES)	Activity [1]	Activity [2]	Activity [3]	Activity [4]	IC50 [5]	Efficacy [6]	Activity [7]	Efficacy [8]	IC50 [9]	Activity [10]	IC50 [11]	IC50 [12]	Ratio IC50 [13]	EC50 [14]	EC50 [15]	EC50 [16]
C[C@H](CCC(=O)O)C[C@H](C)C[C@H](C)C(=O)/C=C(\O)[C@H](C)C[C@H](C)C/C=C/[C@@H](C)[C@@H](O)[C@@H](C)[C@@H](O)C[C@@H]1CC[C@@](C)([C@H]2CC[C@@](C)([C@@H](C)O)O2)O1	3.99 pmol	0.37 pmol	15.7 pmol													
CN(C)C(=O)n1nnc(Cc2ccc(-c3cccc(O)c3)cc2)n1				413 pmol	10 nM	< 10%	0.41 pmol	< 10%	> 100000 nM	7.25 pmol	98900 nM	12 nM				
Cc1cccc(-c2ccc(Cc3nnnn3C(=O)N(C)C)cc2)c1					> 1000 nM	233%		< 10%	> 100000 nM		41000 nM	9.7 nM	39	32800 nM		
CN(C(=O)n1nnc(Cc2ccc(-c3ccccc3)cc2)n1)C1CCCCC1						45.2%		33.6%	9200 nM		15400 nM	96.3 nM		150 nM	250 nM	150 nM
